According to ChEMBL document CHEMBL4196129, “Structural Optimization and Characterization of Potent Analgesic Macrocyclic Analogues of Neurotensin (8-13)” (J Med Chem, 2018):
One block for each molecule: values may come before it. Calls of active or inactive are those of the source. The calls are words filed in the database; no cut-off is given here. Starred links: 1 amine or outer side, 2 acyl side, 3 side chain; linkers in the order of their positions; H or OH if unused. Positions of bridges follow the written chain, without caps; N, C: chain ends. Non-standard residues stand in square brackets, D forms with d. Residues, ends and D or L forms follow the SMILES beside them. *: point of attachment. X6 = C=CCc1cc(C[C@H](N[*:1])C(=O)[*:2])ccc1O; NMeR = CN[C@@H](CCCNC(=N)N)C(=O)O; X7 = C=CCCCCCCC(=O)*

Tests used:
Rattus norvegicus [1] = experiment: Analgesic activity in Sprague-Dawley rat assessed as increase in tail withdrawal latency at 30 ug/kg, it measured at 10 mins post injection by tail flick test relative to control; type: functional
Method in brief: (§1)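 Adult male Sprague-Dawley rats (225-300 g), acclimatized 5 min/day for 3 days. Baseline tail-flick latency taken before injection. Dosing under light isoflurane anesthesia, intrathecal at L5-L6, compound in 0.9% saline; saline alone as control. Latency to heat (light beam) read every 10 min up to 60 min. %MPE taken at 10 min post-injection.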

Rattus norvegicus [2] = experiment: Hypotensive activity in Sprague-Dawley rat assessed as reduction in arterial blood pressure in first phase at 0.01 mg/kg, iv measured every second up to 900 secs; type: functional
Method in brief: (§2)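 Sprague-Dawley rats anesthetized with ketamine/xylazine (87:13 mg/kg, i.m.) on a heated pad. Compound given i.v. via jugular vein catheter at 0.01 mg/kg (1 mL/kg over 5-10 s); saline as control. Arterial pressure recorded each second for 900 s. Change in mean arterial pressure taken from basal level; n=3-5 rats.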

Rattus norvegicus [3] = experiment: Analgesic activity in Sprague-Dawley rat assessed as increase in tail withdrawal latency at 30 ug/kg, it measured every 10 mins up to 60 mins by tail flick test; type: functional, organism-based; method in brief: as §1
Rattus norvegicus [4] = experiment: Analgesic activity in formalin-induced Sprague-Dawley rat pain model assessed as inhibition of nociceptive response in right hind paw at 30 ug/kg, it measured for 21 to 60 mins; type: functional, organism-based
Method in brief: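 Male Sprague-Dawley rats dosed intrathecally at 30 µg/kg in 0.9% saline; 5 min later, 50 µl of 2% formaldehyde given into the right hind paw plantar surface. Weighted pain score (0-3) recorded per 3-min block over 60 min. Acute phase 0-9 min, inflammatory phase 21-60 min.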

Rattus norvegicus [5] = experiment: Induction of hypothermia in Sprague-Dawley rat assessed as reduction in body temperature at 30 ug/kg, it after 60 mins; type: functional, organism-based
Method in brief: (§3)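 Rectal thermistor temperature in adult Sprague-Dawley rats acclimatized 5 min/day for 3 days. Baseline taken, then readings every 10 min to 60 min after intrathecal dosing in 0.9% saline, at 0.3, 1, 3, 10 and 30 µg/kg for the dose-response series. Single-dose comparisons at 30 µg/kg read only at 60 min. Change from baseline per animal; AUC per dose used for ED50.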

Rattus norvegicus [6] = experiment: Hypotensive activity in Sprague-Dawley rat assessed as reduction in arterial blood pressure in third phase at 0.01 mg/kg, iv measured every second up to 900 secs; type: functional, organism-based; method in brief: as §2
Rattus norvegicus [7] = experiment: Hypotensive activity in Sprague-Dawley rat assessed as reduction in arterial blood pressure in first phase at 0.01 mg/kg, iv measured every second up to 900 secs
[8] = Half life in rat plasma by UPLC-MS analysis; type: ADME, cell-free
Method in brief: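 Quenched with acetonitrile/ethanol (1:1) plus 0.5% nicotinamide, centrifuged and filtered. Parent peptide measured by UPLC-MS; half-life from a one-phase decay fit.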

[9] = target: T1, Neurotensin receptor type 1 (Homo sapiens, UniProt P30989); experiment: Displacement of [125I]Tyr3-neurotensin from human NTS1 receptor expressed in CHOK1 cell membranes after 60 mins by gamma counting analysis
[10] = target: T1, Neurotensin receptor type 1; experiment: Agonist activity at Galpha13-Rluc2/Gbeta1/GFP10-Ggamma1 fused human NTS1 expressed in CHO-K1 cell membranes assessed as Galpha13 activation after 5 mins by BRET assay; type: functional, cell-based
[11] = target: T1, Neurotensin receptor type 1; experiment: Agonist activity at GFP10/beta-arrestin1-Rluc2 fused human NTS1 expressed in CHO-K1 cell membranes assessed as beta-arrestin1 recruitment after 20 mins by BRET assay; type: functional, cell-based
[12] = target: T1, Neurotensin receptor type 1; experiment: Displacement of [125I]Tyr3-neurotensin from human NTS1 receptor (end Leu 194 residues) expressed in CHO cells; type: cell-based
Method in brief: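 Membranes from CHO-K1 cells stably expressing hNTS1 (15 µg) incubated with 45 pM 125I-[Tyr3]-NT in 50 mM Tris-HCl pH 7.5, 0.2% BSA. Analogue at 10^-11 to 10^-4 M for 60 min at 25°C, then filtration and gamma counting. Nonspecific binding defined with 10^-5 M NT(8-13).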

[13] = target: T1, Neurotensin receptor type 1; experiment: Displacement of [3H]-neurotensin from NTS1 receptor (unknown origin) after 20 mins by liquid scintillation counting analysis
Rattus norvegicus [14] = experiment: Analgesic activity in it dosed Sprague-Dawley rat assessed as increase in tail withdrawal latency measured every 10 mins up to 60 mins by tail flick test; type: functional; method in brief: as §1
Rattus norvegicus [15] = experiment: Analgesic activity in Sprague-Dawley rat assessed as increase in tail withdrawal latency at 1 ug/kg, it measured every 10 mins up to 60 mins by tail flick test; type: functional, organism-based; method in brief: as §1
Rattus norvegicus [16] = experiment: Analgesic activity in Sprague-Dawley rat assessed as increase in tail withdrawal latency at 10 ug/kg, it measured every 10 mins up to 60 mins by tail flick test; type: functional, organism-based; method in brief: as §1
Rattus norvegicus [17] = experiment: Induction of hypothermia in it dosed Sprague-Dawley rat assessed as reduction in body temperature measured every 10 mins up to 60 mins; type: functional; method in brief: as §3
Rattus norvegicus [18] = experiment: Induction of hypothermia in Sprague-Dawley rat assessed as reduction in body temperature at 0.3 to 30 ug/kg, it after 60 mins; type: functional, organism-based; method in brief: as §3
[19] = target: T1, Neurotensin receptor type 1; experiment: Agonist activity at GFP10/beta-arrestin2-Rluc2 fused human NTS1 expressed in CHO-K1 cell membranes assessed as beta-arrestin2 recruitment after 20 mins by BRET assay; type: functional, cell-based
[20] = target: T1, Neurotensin receptor type 1; experiment: Agonist activity at Galphaq-Rluc2/Gbeta1/GFP10-Ggamma1 fused human NTS1 expressed in CHO-K1 cell membranes assessed as Galphaq activation after 5 mins by BRET assay; type: functional, cell-based

T1 sequence (P30989 whole entry, the tested form may be a part): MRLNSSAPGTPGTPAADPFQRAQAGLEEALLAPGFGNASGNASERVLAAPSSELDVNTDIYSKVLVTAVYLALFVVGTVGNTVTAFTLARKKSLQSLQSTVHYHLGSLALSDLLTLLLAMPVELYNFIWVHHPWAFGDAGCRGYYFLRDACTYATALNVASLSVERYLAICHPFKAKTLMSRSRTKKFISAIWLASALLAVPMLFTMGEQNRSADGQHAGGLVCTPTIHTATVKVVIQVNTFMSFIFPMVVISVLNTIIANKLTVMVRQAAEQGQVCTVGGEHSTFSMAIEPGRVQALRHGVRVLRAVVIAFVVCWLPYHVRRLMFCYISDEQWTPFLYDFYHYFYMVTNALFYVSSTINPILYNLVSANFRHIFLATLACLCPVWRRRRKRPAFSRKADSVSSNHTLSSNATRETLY

Compound: CC[C@H](C)[C@H](NC(=O)[C@@H]1Cc2ccc(O)c(c2)CC=CCCCCCC[C@](C)(N)C(=O)N[C@@H](CCCCN)C(=O)N2CCC[C@H]2C(=O)N1)C(=O)N[C@@H](CC(C)C)C(=O)O [listing 1 of 2 here]
MPE (Rattus norvegicus [1]): 70%
Activity (Rattus norvegicus [2]): 25 mmHg

Compound: CC[C@H](C)[C@H](NC(=O)[C@H]1Cc2ccc(O)c(c2)CC=CCCCCCC[C@](C)(N)C(=O)N[C@@H](CCCCN)C(=O)N2CCC[C@H]2C(=O)N1)C(=O)N[C@@H](CC(C)C)C(=O)O
Activity (Rattus norvegicus [3]): Active
Activity (Rattus norvegicus [4]): Active
deltaT (Rattus norvegicus [5]): 2 °C
Activity (Rattus norvegicus [6]): inactive
Activity (Rattus norvegicus [7]): Active

Compound: CC[C@H](C)[C@H](NC(=O)[C@@H]1Cc2ccc(O)c(c2)CC=CCCNCCCC[C@H](N)C(=O)N[C@@H](CCCCN)C(=O)N2CCC[C@H]2C(=O)N1)C(=O)N[C@@H](CC(C)C)C(=O)O
half-life [8]: 0.25 h

Ki [9]: 5600 nM
EC50 ([10]; cho-k1): 433 nM
EC50 ([11]; cho-k1): 1500 nM
Compound: CC[C@H](C)[C@H](NC(=O)[C@@H]1Cc2ccc(O)c(c2)CC=CCCCCCCC(=O)N[C@@H](CCCCN)C(=O)N2CCC[C@H]2C(=O)N1)C(=O)N[C@@H](CC(C)C)C(=O)O

Compound: CC[C@H](C)[C@H](NC(=O)[C@@H]1Cc2ccc(O)c(c2)CC=CCNCCCC[C@@H](N)C(=O)N[C@@H](CCCCN)C(=O)N2CCC[C@H]2C(=O)N1)C(=O)N[C@@H](CC(C)C)C(=O)O
half-life [8]: 24 h

Ki [9]: 656 nM
half-life [8]: 24 h
EC50 [11]: 96 nM
Compound: CC[C@H](C)[C@H](NC(=O)[C@@H]1Cc2ccc(O)c(c2)CC=CCNCCCCCC(=O)N[C@@H](CCCCN)C(=O)N2CCC[C@H]2C(=O)N1)C(=O)N[C@@H](CC(C)C)C(=O)O

half-life [8]: 2.5 h
Compound: CC[C@H](C)[C@H](NC(=O)[C@@H]1Cc2ccc(O)c(c2)CC=CCNCC[C@H](N)C(=O)N[C@@H](CCCCN)C(=O)N2CCC[C@H]2C(=O)N1)C(=O)N[C@@H](CC(C)C)C(=O)O

Compound: CC[C@H](C)[C@H](NC(=O)[C@@H]1Cc2ccc(cc2)OCCCCCC(=O)N[C@@H](CCCNC(=N)N)C(=O)N2CCC[C@H]2C(=O)N1)C(=O)N[C@@H](CC(C)C)C(=O)O
Ki [12]: 450 nM

Ki [13]: 190 nM
Compound: CC(C)C[C@H](NC(=O)[C@@H]1CCC(=O)N[C@@H](CCCNC(=N)N)C(=O)N[C@@H](CCCCN)C(=O)N2CCC[C@H]2C(=O)N[C@@H](Cc2c[nH]c3ccccc23)C(=O)N1)C(=O)O (RKPWEL-OH; lactam N-5)

Compound: CC[C@H](C)[C@H](NC(=O)[C@H]1Cc2ccc(O)c(c2)CC=CCNCCC[C@@H](N)C(=O)N[C@@H](CCCCN)C(=O)N2CCC[C@H]2C(=O)N1)C(=O)N[C@@H](CC(C)C)C(=O)O
Activity (Rattus norvegicus [14]): Dose-dependent effect
Activity (Rattus norvegicus [15]): inactive
Activity (Rattus norvegicus [16]): Active
Activity (Rattus norvegicus [3]): Active
Activity (Rattus norvegicus [4]): Active
Activity (Rattus norvegicus [17]): Dose-dependent effect
deltaT (Rattus norvegicus [18]): 2 °C
Activity (Rattus norvegicus [6]): inactive
Activity (Rattus norvegicus [7]): Active

Compound: CCOC(=O)[C@H](CC(C)C)NC(=O)[C@@H](NC(=O)[C@H](Cc1c[nH]c2ccccc12)NC(=O)[C@@H]1CCCN1C(=O)[C@H](CCCCN)NC(=O)[C@@H](N)CCCCN)C(C)(C)C [listing 1 of 2 here]
Ki [9]: 159 nM

Ki [9]: > 10000 nM
Compound: C=CCCCCCCC(=O)N[C@@H](CCCCN)C(=O)N1CCC[C@H]1C(=O)N[C@@H](Cc1ccc(O)c(CC=C)c1)C(=O)N[C@H](C(=O)N[C@@H](CC(C)C)C(=O)O)[C@@H](C)CC (X7-KP[X6]IL-OH)

Compound: CCOC(=O)[C@H](CC(C)C)NC(=O)[C@@H](NC(=O)[C@H](Cc1c[nH]c2ccccc12)NC(=O)[C@H]1CCCN1C(=O)[C@H](CCCCN)NC(=O)[C@@H](N)CCCCN)C(C)(C)C
Activity (Rattus norvegicus [4]): Active
deltaT (Rattus norvegicus [5]): 2 °C
Activity (Rattus norvegicus [6]): Active
Activity (Rattus norvegicus [7]): Active

Compound: CC[C@H](C)[C@H](NC(=O)[C@@H]1Cc2ccc(O)c(c2)CC=CCNCCC[C@H](N)C(=O)N[C@@H](CCCCN)C(=O)N2CCC[C@H]2C(=O)N1)C(=O)N[C@@H](CC(C)C)C(=O)O [listing 1 of 2 here]
ED50 (Rattus norvegicus [14]): 4.63 µg/kg
MPE (Rattus norvegicus [1]): 50%
ED50 (Rattus norvegicus [17]): 1.96 µg/kg
Activity (Rattus norvegicus [2]): 25 mmHg

Compound: CC[C@H](C)[C@H](NC(=O)[C@@H]1Cc2ccc(O)c(c2)CC=CCCCCCC[C@](C)(N)C(=O)N[C@@H](CCCCN)C(=O)N2CCC[C@H]2C(=O)N1)C(=O)N[C@@H](CC(C)C)C(=O)O [listing 2 of 2 here]
half-life [8]: 24 h
EC50 [19]: 28 nM

Compound: C=CCNCCCC[C@H](N)C(=O)N[C@@H](CCCCN)C(=O)N1CCC[C@H]1C(=O)N[C@@H](Cc1ccc(O)c(CC=C)c1)C(=O)N[C@H](C(=O)N[C@@H](CC(C)C)C(=O)O)[C@@H](C)CC
half-life [8]: 0.0833 h
EC50 [20]: 7 nM
EC50 [11]: 15 nM
EC50 [19]: 9 nM

Compound: CCOC(=O)[C@H](CC(C)C)NC(=O)[C@@H](NC(=O)[C@H](Cc1c[nH]c2ccccc12)NC(=O)[C@@H]1CCCN1C(=O)[C@H](CCCCN)NC(=O)[C@@H](N)CCCCN)C(C)(C)C [listing 2 of 2 here]
MPE (Rattus norvegicus [1]): 75%
Activity (Rattus norvegicus [2]): 25 mmHg

Compound: CC[C@H](C)[C@H](NC(=O)[C@@H]1Cc2ccc(O)c(c2)CC=CCCCNCCCC[C@H](N)C(=O)N[C@@H](CCCCN)C(=O)N2CCC[C@H]2C(=O)N1)C(=O)N[C@@H](CC(C)C)C(=O)O
half-life [8]: 0.3 h

Ki [13]: 3500 nM
Compound: CC(C)C[C@H](NC(=O)[C@@H]1CCC(=O)NCC(=O)N(C)[C@@H](CCCNC(=N)N)C(=O)N[C@@H](CCCCN)C(=O)N2CCC[C@H]2C(=O)N[C@@H](Cc2c[nH]c3ccccc23)C(=O)N1)C(=O)O (G[NMeR]KPWEL-OH; lactam N-6)

Compound: CC[C@H](C)[C@H](NC(=O)[C@@H]1Cc2ccc(O)c(c2)CC=CCN(S(=O)(=O)c2ccccc2[N+](=O)[O-])CCCC[C@H](N)C(=O)N[C@@H](CCCCN)C(=O)N2CCC[C@H]2C(=O)N1)C(=O)N[C@@H](CC(C)C)C(=O)O
half-life [8]: 1.4 h

Compound: CC[C@H](C)[C@H](NC(=O)[C@@H]1Cc2ccc(O)c(c2)CC=CCNCCC[C@H](N)C(=O)N[C@@H](CCCCN)C(=O)N2CCC[C@H]2C(=O)N1)C(=O)N[C@@H](CC(C)C)C(=O)O [listing 2 of 2 here]
half-life [8]: 0.5 to 0.65 h
EC50 [20]: 3 nM
EC50 [10]: 11 nM
EC50 [11]: 4 nM
